Experiments:
Hepatitis B virus [1] = test: Antiviral activity against HBV infected in human HepG2 2.2.15 cells assessed as decrease in extracellular viral DNA level at 0.8 uM measured after incubation of 6 days by RT-PCR analysis; format: functional; conditions: HepG2 2.2.15, 144 h, time 6 day
How it was run: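 HepG2 2.2.15 cells, which stably carry the HBV genome, were grown in DMEM with 10% FBS, penicillin/streptomycin and 0.38 mg/mL G418. They were seeded at 2×10^5/well and allowed to recover for 24 h. Cells were then exposed to 0.8 µM compound for 6 days, with medium changed every 2 days. HBV DNA was quantified by real-time PCR and expressed as % inhibition versus control.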

[2] = Cytotoxicity against human HepG2 2.2.15 cell line assessed as cell viability measured after 72 hrs by MTT assay; format: cell-based; conditions: HepG2 2.2.15 cells
How it was run: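 HepG2 2.2.15 cells were precultured for 24 h, then incubated with compound for 72 h. Viability was read as MTT absorbance at 490 nm relative to untreated cells on the same plate. CC50 is the concentration causing 50% cell death.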

Hepatitis B virus [3] = test: Antiviral activity against wild type HBV infected in human […] cells assessed as inhibition of viral DNA replication at 10 uM measured after incubation of 72 hrs by RT-PCR analysis relative to control; format: functional, HepG2 2.2.15
How it was run: (§1)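 Parental HepG2 cells were plated at 2×10^5/well. After 24 h they were transiently transfected for 24 h with a full-length wild-type HBV genome plasmid, then washed with PBS. Cells were then treated for 72 h in fresh medium: entecavir 10 µM, lamivudine 100 µM. Intracellular HBV DNA replicative intermediates were quantified by real-time PCR.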

Hepatitis B virus [4] = test: (§2) Antiviral activity against lamivudine/entecavir-resistant HBV rtL180M/rtM204V/rtT184L mutant infected in human HepG2 2.2.15 cells assessed as inhibition of viral DNA replication at 10 uM measured after incubation of 72 hrs by RT-PCR analysis relative to control; format: functional
How it was run: (§3)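 HepG2 cells (2 × 10^5/well) plated 24 h, then transiently transfected for 24 h with plasmid carrying full-genome HBV with rtL180M + rtM204V + rtT184L (wild-type genome in parallel). Washed with PBS, then given fresh medium with compound for 72 h. Intracellular HBV DNA replicative intermediates extracted and quantified by real-time PCR against the wild-type group.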

Hepatitis B virus [5] = test: Antiviral activity against HBV infected in human HepG2 2.2.15 cells assessed as decrease in extracellular viral DNA level measured after incubation of 6 days by RT-PCR analysis; format: functional, organism-based; conditions: HepG2 2.2.15, 144 h
How it was run: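 Cells were HepG2 2.2.15 (stable HBV genome), seeded at 2×10^5/well and recovered for 24 h. Dose-dependent exposure to compound lasted 6 days, with medium replaced every 2 days. HBV DNA was measured by real-time PCR. IC50 is the concentration giving 50% inhibition of HBV DNA replication, reported as mean ± SD of triplicate experiments.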

Hepatitis B virus [6] = test: Antiviral activity against lamivudine/entecavir-resistant HBV rtL180M/rtM204V/rtT184L mutant infected in human HepG2 2.2.15 cells assessed as inhibition of viral DNA replication measured after incubation of 72 hrs by RT-PCR analysis; format: functional, organism-based; conditions: for IC50: HepG2 2.2.15, 72 h
How it was run: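 HepG2 cells transiently transfected for 24 h with full-genome HBV plasmid carrying rtL180M + rtM204V + rtT184L, washed, then treated over a dose range for 72 h. HBV DNA replicative intermediates quantified by real-time PCR. IC50 is the concentration giving 50% inhibition of HBV DNA replication, as mean ± SD of triplicate experiments.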

[7] = Selectivity index, ratio of CC50 for human HepG2 2.2.15 to IC50 of antiviral activity against HBV infected in human HepG2 2.2.15 cells assessed as decrease in extracellular viral DNA level measured after incubation of 6 days by RT-PCR analysis; format: toxicity, cell-based; conditions: time 6 day, read-out: Selectivity Index
How it was run: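 SI was calculated as the CC50 in HepG2 2.2.15 cells (72 h MTT) divided by the IC50 for HBV DNA inhibition. That IC50 came from HepG2 2.2.15 cells treated for 6 days with medium changed every 2 days, with HBV DNA quantified by real-time PCR.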

Hepatitis B virus [8] = test: Antiviral activity against lamivudine/entecavir-resistant HBV rtL180M/rtM204V/rtT184L mutant infected in human HepG2 2.2.15 cells assessed as inhibition of viral DNA replication at 0.8 uM measured after incubation of 72 hrs by RT-PCR analysis relative to control; format: functional; how it was run: as §3
Hepatitis B virus [9] = test: Antiviral activity against HBV infected in human HepG2 2.2.15 cells assessed as inhibition of pregenomic RNA expression at 1 uM measured after incubation of 6 by RT-PCR analysis relative to control; format: functional; conditions: HepG2 2.2.15, 144 h, read-out: INH, time 6 day
How it was run: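 HepG2 2.2.15 cells were seeded at 6×10^5/well in 6-well plates. They were incubated with 1 µM compound for 6 days. Total cellular RNA was then extracted and pgRNA copies/mL were measured by real-time PCR, giving % inhibition relative to untreated control.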

[10] = as §2, with “Selectivity index, ratio of CC50 for human HepG2 2.2.15 to IC50 of Antiviral” for “Antiviral”, “replication” for “replication at 10 uM”; format: toxicity, cell-based; conditions: read-out: Selectivity Index
How it was run: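 SI is CC50 divided by IC50. CC50 comes from MTT on HepG2 2.2.15 cells, 72 h exposure, absorbance at 490 nm relative to untreated cells. IC50 comes from HepG2 cells transiently transfected with rtL180M + rtM204V + rtT184L HBV plasmid and treated 72 h, with DNA replicative intermediates measured by real-time PCR, triplicate experiments.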

Hepatitis B virus [11] = test: Antiviral activity against wild type HBV infected in human […] cells assessed as inhibition of viral DNA replication at 100 uM measured after incubation of 72 hrs by RT-PCR analysis relative to control; format: functional, HepG2 2.2.15; how it was run: as §1
Hepatitis B virus [12] = test: Antiviral activity against lamivudine/entecavir-resistant HBV rtL180M/rtM204V/rtT184L mutant infected in human HepG2 2.2.15 cells assessed as inhibition of viral DNA replication at 100 uM measured after incubation of 72 hrs by RT-PCR analysis relative to control; format: functional; how it was run: as §3

Compound | inhibition at 0.8 µM (Hepatitis B virus [1]) [%] | CC50 at 72 h [2] [µM] | further results
CN(C)CCCOc1cccc(/C(Br)=C(/NC(=O)c2ccccc2)C(=O)N[C@H](CO)Cc2ccccc2)c1 | 37.7 | 85.6 | –
CC(=O)Oc1cccc(/C(Br)=C(/NC(=O)c2ccccc2)C(=O)N[C@H](CO)Cc2ccccc2)c1 | 32.4 | > 100 | –
C=C1[C@H](CO)[C@@H](O)C[C@@H]1n1cnc2c(=O)[nH]c(N)nc21 [ENTECAVIR] | – | – | inhibition at 10 µM (Hepatitis B virus [3]): 96.8%; inhibition at 10 µM (Hepatitis B virus [4]): 20.7%
O=C(N[C@H](CO)Cc1ccccc1)/C(NC(=O)c1cccc(F)c1)=C(/Br)c1ccccc1 | 9.07 | > 100 | –
Cc1ccccc1C(=O)N/C(C(=O)N[C@H](CO)Cc1ccccc1)=C(\Br)c1ccccc1 | 5.75 | > 100 | –
O=C(N[C@H](CO)Cc1ccccc1)/C(NC(=O)c1ccc(Cl)cc1Cl)=C(/Br)c1ccccc1 | 88 | > 100 | IC50 (Hepatitis B virus [5]): 0.19 µM; inhibition (Hepatitis B virus [6]): Dose-dependent effect; IC50 (Hepatitis B virus [6]): 0.18 µM; selectivity ratio at 144 h [7]: > 526; inhibition at 0.8 µM (Hepatitis B virus [8]): 87%; inhibition at 1 µM (Hepatitis B virus [9]): 63.1%; selectivity ratio at 72 h [10]: > 556
O=C(N[C@H](CO)Cc1ccccc1)/C(NC(=O)c1ccccc1)=C(/Br)c1cccc(C(F)(F)F)c1 | 23.1 | > 100 | –
O=C(N[C@H](CO)Cc1ccccc1)/C(NC(=O)c1ccccc1)=C(/Br)c1cccc(Cl)c1 | 48.2 | > 100 | –
O=C(N[C@H](CO)Cc1ccccc1)/C(NC(=O)c1ccc(Cl)cc1)=C(/Br)c1ccccc1 | 70.7 | > 100 | IC50 (Hepatitis B virus [5]): 0.43 µM; selectivity ratio at 144 h [7]: > 232
O=C(N[C@H](CO)Cc1ccccc1)/C(NC(=O)c1ccccc1F)=C(/Br)c1ccccc1 | 33.6 | > 100 | –
Cc1ccc(C(=O)N/C(C(=O)N[C@H](CO)Cc2ccccc2)=C(\Br)c2ccccc2)cc1 | 47.4 | > 100 | –
COc1cccc(/C(Br)=C(/NC(=O)c2ccccc2)C(=O)N[C@H](CO)Cc2ccccc2)c1 | 48.9 | > 100 | –
CN(C)CCOc1cccc(/C(Br)=C(/NC(=O)c2ccccc2)C(=O)N[C@H](CO)Cc2ccccc2)c1 | 58.4 | 94.7 | –
COc1ccccc1C(=O)N/C(C(=O)N[C@H](CO)Cc1ccccc1)=C(\Br)c1ccccc1 | 11.9 | > 100 | –
O=C(N[C@H](CO)Cc1ccccc1)/C(NC(=O)c1ccccc1)=C(/Br)c1cccc(F)c1 | 42.6 | > 100 | –
Cc1cccc(/C(Br)=C(/NC(=O)c2ccccc2)C(=O)N[C@H](CO)Cc2ccccc2)c1 | 57.3 | > 100 | –
O=C(N[C@H](CO)Cc1ccccc1)/C(NC(=O)c1ccc(Br)cc1)=C(/Br)c1ccccc1 | 43 | > 100 | –
O=C(N[C@H](CO)Cc1ccccc1)/C(NC(=O)c1ccc(F)cc1)=C(/Br)c1ccccc1 | 74.9 | > 100 | IC50 (Hepatitis B virus [5]): 0.38 µM; inhibition (Hepatitis B virus [6]): Dose-dependent effect; IC50 (Hepatitis B virus [6]): 0.43 µM; selectivity ratio at 144 h [7]: > 263; inhibition at 0.8 µM (Hepatitis B virus [8]): 72.9%; selectivity ratio at 72 h [10]: > 232

Compound | inhibition at 0.8 µM (Hepatitis B virus [1]) [%] | CC50 at 72 h [2] [µM] | further results
O=C(N[C@H](CO)Cc1ccccc1)/C(NC(=O)c1ccccc1)=C(/Br)c1cccc(Br)c1 | 14.4 | > 100 | –
COc1ccc(C(=O)N/C(C(=O)N[C@H](CO)Cc2ccccc2)=C(\Br)c2ccccc2)cc1 | 6.25 | > 100 | –
O=C(N[C@H](CO)Cc1ccccc1)/C(NC(=O)c1cccc(Cl)c1)=C(/Br)c1ccccc1 | 5.36 | > 100 | –
O=C(N[C@H](CO)Cc1ccccc1)/C(NC(=O)c1ccccc1Cl)=C(/Br)c1ccccc1 | 13.9 | > 100 | –
Nc1ccn([C@@H]2CS[C@H](CO)O2)c(=O)n1 [LAMIVUDINE] | 86.2 | > 100 | IC50 (Hepatitis B virus [5]): 0.031 µM; IC50 (Hepatitis B virus [6]): > 100 µM; selectivity ratio at 144 h [7]: > 1000; inhibition at 100 µM (Hepatitis B virus [11]): 90%; inhibition at 1 µM (Hepatitis B virus [9]): 0.26%; inhibition at 100 µM (Hepatitis B virus [12]): 18.6%
O=C(N[C@H](CO)Cc1ccccc1)/C(NC(=O)c1ccccc1Br)=C(/Br)c1ccccc1 | 17.2 | > 100 | –
Cc1cc(F)ccc1C(=O)N/C(C(=O)N[C@H](CO)Cc1ccccc1)=C(\Br)c1ccccc1 | 83.2 | > 100 | IC50 (Hepatitis B virus [5]): 0.33 µM; selectivity ratio at 144 h [7]: > 303
Cc1cccc(C(=O)N/C(C(=O)N[C@H](CO)Cc2ccccc2)=C(\Br)c2ccccc2)c1 | 2.94 | > 100 | –
COc1cccc(C(=O)N/C(C(=O)N[C@H](CO)Cc2ccccc2)=C(\Br)c2ccccc2)c1 | 4.89 | > 100 | –
O=C(N[C@H](CO)Cc1ccccc1)/C(NC(=O)c1cccc(Br)c1)=C(/Br)c1ccccc1 | 2.48 | > 100 | –
CCN(CC)CCOc1cccc(/C(Br)=C(/NC(=O)c2ccccc2)C(=O)N[C@H](CO)Cc2ccccc2)c1 | 56.5 | 83.6 | –
O=C(N[C@H](CO)Cc1ccccc1)/C(NC(=O)c1ccc(F)cc1Cl)=C(/Br)c1ccccc1 | 56.1 | > 100 | –
O=C(N[C@H](CO)Cc1ccccc1)/C(NC(=O)c1ccc(F)cc1F)=C(/Br)c1ccccc1 | 58.1 | > 100 | –
O=C(N[C@H](CO)Cc1ccccc1)/C(NC(=O)c1ccc(F)c(F)c1)=C(/Br)c1ccccc1 | 73.7 | > 100 | IC50 (Hepatitis B virus [5]): 0.48 µM; selectivity ratio at 144 h [7]: > 208
O=C(N[C@H](CO)Cc1ccccc1)/C(NC(=O)c1ccccc1)=C(/Br)c1cccc([N+](=O)[O-])c1 | 2.28 | 93.7 | –
O=C(N[C@H](CO)Cc1ccccc1)/C(NC(=O)c1cc(Cl)cc(Cl)c1)=C(/Br)c1ccccc1 | 83.8 | > 100 | IC50 (Hepatitis B virus [5]): 0.27 µM; selectivity ratio at 144 h [7]: > 370
O=C(N[C@H](CO)Cc1ccccc1)/C(NC(=O)c1ccccc1)=C(/Br)c1cccc(O)c1 | 29.6 | 99.5 | –

Reference: ChEMBL document CHEMBL4680304, “Synthesis and evaluation of new phenyl acrylamide derivatives as potent non-nucleoside anti-HBV agents” (Bioorg Med Chem, 2021)
